Measurements from ChEMBL document CHEMBL1156975, “Discovery and SAR of potent, orally available 2,8-diaryl-quinoxalines as a new class of JAK2 inhibitors” (Bioorg Med Chem Lett, 2010).
Values after ≈ are worked out from the molar mass of the structure shown.

Assays:
[1] = molecular target: Tyrosine-protein kinase JAK1 (Homo sapiens, UniProt P23458); experiment: Inhibition of recombinant GST tagged JAK1 protein after 60 mins using FITC-Ahx-KKSRGDYMTMQIG-NH2 substrate
[2] = molecular target: Non-receptor tyrosine-protein kinase TYK2 (Homo sapiens, UniProt P29597); experiment: Inhibition of recombinant GST tagged TYK2 protein after 60 mins using FITC-Ahx-KKSRGDYMTMQIG-NH2 substrate
Chain of Non-receptor tyrosine-protein kinase TYK2 (P29597 whole entry): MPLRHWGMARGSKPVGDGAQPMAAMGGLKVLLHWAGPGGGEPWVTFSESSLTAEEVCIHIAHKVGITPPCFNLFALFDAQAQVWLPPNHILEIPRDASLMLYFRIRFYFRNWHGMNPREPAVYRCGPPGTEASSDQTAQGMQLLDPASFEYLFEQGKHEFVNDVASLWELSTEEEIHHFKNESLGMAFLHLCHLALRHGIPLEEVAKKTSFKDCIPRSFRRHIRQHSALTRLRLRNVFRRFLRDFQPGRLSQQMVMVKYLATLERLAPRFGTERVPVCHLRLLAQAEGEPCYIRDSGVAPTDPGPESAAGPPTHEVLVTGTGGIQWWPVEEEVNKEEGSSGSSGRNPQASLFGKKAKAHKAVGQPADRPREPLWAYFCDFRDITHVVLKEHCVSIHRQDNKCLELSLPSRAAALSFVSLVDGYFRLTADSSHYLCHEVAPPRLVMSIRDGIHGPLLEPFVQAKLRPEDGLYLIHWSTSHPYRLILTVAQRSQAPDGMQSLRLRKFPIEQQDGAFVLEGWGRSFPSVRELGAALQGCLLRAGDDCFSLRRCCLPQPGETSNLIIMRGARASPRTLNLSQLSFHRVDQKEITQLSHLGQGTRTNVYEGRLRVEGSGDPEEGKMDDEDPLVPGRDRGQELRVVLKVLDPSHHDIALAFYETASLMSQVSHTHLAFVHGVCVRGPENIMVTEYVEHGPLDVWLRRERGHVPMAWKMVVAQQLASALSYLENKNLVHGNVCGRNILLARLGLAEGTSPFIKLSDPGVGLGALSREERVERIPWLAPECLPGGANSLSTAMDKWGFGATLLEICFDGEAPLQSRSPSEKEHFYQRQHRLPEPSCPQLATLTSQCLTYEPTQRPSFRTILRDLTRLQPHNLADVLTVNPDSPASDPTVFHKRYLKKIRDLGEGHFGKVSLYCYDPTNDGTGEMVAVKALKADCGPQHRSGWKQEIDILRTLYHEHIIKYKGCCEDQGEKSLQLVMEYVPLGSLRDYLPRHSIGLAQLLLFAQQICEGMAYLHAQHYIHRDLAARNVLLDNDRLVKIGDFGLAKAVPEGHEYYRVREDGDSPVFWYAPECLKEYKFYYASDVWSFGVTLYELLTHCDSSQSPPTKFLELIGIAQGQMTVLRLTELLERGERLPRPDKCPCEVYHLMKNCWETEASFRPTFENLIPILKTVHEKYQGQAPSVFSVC

[3] = Tmax in rat at 3 mg/kg, po or 1 mg/kg, iv by MS/MS analysis; assay type: ADME, organism-based; conditions: in vivo
Summary of the method: (§1)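 Conscious, fed, permanently cannulated female rats, n=4; 1 mg/kg iv via femoral vein in 30% NMP/PEG200, and 3 mg/kg po by gavage in 50% aqueous PEG200, crossover with 48 h washout. Arterial blood was sampled for 48 h (iv) or 24 h (po), precipitated with CH3CN, and measured by C18 HPLC-MS/MS.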

[4] = Growth inhibition of human SET2 cells expressing JAK2V617F mutant after 72 hrs by colorimetric WST1 assay; assay type: functional; conditions: SET-2, 72 h
Summary of the method: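 Megakaryoblastic SET-2 cells were grown in RPMI with 10% FCS, 2 mM L-glutamine and 1% penicillin/streptomycin. Cells were exposed to an 8-point compound concentration range for 72 h. Proliferation was read by WST-1 colorimetric viability, relative to DMSO vehicle controls.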

[5] = molecular target: T1, Tyrosine-protein kinase JAK3 (Homo sapiens, UniProt P52333)
T1 sequence (P52333 whole entry): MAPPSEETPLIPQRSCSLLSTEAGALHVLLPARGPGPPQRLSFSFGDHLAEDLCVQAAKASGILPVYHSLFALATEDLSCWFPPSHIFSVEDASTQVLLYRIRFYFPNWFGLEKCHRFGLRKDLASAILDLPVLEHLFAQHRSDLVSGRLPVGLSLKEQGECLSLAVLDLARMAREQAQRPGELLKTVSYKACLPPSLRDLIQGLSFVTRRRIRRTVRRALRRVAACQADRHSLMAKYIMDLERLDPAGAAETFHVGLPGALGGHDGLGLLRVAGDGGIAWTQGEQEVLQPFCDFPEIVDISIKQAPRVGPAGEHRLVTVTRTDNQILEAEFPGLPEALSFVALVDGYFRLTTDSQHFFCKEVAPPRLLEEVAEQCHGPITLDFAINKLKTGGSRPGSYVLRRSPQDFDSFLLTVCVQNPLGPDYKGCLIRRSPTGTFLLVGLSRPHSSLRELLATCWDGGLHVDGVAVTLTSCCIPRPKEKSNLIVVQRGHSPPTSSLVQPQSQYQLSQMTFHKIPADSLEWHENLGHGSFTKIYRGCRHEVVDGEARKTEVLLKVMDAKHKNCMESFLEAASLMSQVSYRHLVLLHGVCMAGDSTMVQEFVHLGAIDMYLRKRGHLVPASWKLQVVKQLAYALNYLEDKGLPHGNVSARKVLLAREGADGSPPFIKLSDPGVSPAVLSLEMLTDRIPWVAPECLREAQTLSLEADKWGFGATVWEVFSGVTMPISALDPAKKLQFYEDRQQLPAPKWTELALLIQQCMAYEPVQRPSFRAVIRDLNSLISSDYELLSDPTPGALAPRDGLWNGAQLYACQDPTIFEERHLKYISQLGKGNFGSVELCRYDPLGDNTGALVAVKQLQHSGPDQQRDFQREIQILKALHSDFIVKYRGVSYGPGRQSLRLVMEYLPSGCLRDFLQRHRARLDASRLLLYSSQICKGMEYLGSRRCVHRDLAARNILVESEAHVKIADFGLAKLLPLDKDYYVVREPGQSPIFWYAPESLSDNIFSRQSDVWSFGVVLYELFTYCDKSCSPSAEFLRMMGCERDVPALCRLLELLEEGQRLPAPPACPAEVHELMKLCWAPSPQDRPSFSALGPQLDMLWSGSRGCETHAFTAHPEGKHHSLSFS

[6] = Partition coefficient, log P of the compound; assay type: physicochemical; conditions: octanol/water
[7] = Cmax in rat at 3 mg/kg, po or 1 mg/kg, iv by MS/MS analysis; assay type: ADME, organism-based; conditions: in vivo; summary of the method: as §1
[8] = Half life in rat at 1 mg/kg, iv after 48 hrs by MS/MS analysis; conditions: in vivo
[9] = Volume of distribution at steady state in rat at 1 mg/kg, iv or 3 mg/kg, po by MS/MS analysis; assay type: ADME, organism-based; conditions: in vivo, read-out: Vdss; summary of the method: as §1
[10] = Dissociation constant, pKa of the compound; assay type: physicochemical
[11] = Oral bioavailability in rat at 3 mg/kg after 24 hrs by MS/MS analysis; assay type: ADME, organism-based; conditions: in vivo; summary of the method: as §1
[12] = Aqueous solubility at pH 6.8; assay type: physicochemical
[13] = AUC in rat at 1 mg/kg, iv after 48 hrs by MS/MS analysis; assay type: ADME, organism-based; set-up: time < 48 hr, dose 1 mg/kg, route intravenous; conditions: plasma; summary of the method: as §1
[14] = molecular target: Tyrosine-protein kinase JAK2 (Homo sapiens, UniProt O60674)
Chain of Tyrosine-protein kinase JAK2 (O60674 whole entry): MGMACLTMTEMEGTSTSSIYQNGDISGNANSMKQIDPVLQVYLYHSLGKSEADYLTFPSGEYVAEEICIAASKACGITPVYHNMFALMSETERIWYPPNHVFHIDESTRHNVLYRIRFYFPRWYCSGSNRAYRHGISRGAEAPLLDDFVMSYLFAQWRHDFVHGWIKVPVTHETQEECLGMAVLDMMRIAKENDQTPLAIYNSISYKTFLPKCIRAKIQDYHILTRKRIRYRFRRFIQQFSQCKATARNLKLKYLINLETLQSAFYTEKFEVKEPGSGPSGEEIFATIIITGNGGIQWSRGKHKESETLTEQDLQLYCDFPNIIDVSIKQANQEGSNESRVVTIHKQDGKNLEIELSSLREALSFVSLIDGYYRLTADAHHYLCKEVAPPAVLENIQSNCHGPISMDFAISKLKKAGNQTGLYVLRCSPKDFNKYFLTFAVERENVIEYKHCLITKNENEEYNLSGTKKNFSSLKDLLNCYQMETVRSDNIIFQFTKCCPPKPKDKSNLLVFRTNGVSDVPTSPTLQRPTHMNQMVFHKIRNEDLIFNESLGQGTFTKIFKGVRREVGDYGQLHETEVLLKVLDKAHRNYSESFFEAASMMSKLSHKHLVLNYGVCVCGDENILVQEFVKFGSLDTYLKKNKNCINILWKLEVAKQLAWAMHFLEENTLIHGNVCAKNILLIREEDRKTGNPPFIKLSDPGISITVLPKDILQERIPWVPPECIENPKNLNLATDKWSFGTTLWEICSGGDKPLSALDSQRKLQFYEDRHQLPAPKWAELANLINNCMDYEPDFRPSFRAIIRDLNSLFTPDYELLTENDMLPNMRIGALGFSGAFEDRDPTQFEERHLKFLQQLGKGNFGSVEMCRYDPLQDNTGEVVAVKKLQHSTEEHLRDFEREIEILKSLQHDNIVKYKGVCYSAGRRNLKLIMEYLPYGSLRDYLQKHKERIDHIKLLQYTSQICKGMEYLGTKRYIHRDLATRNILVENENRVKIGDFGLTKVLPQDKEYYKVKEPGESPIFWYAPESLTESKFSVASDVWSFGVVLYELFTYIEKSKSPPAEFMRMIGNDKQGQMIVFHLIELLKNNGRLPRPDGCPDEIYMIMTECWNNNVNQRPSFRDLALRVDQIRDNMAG

[15] = Clearance in rat at 1 mg/kg, iv after 48 hrs by MS/MS analysis; conditions: in vivo
[16] = molecular target: Tyrosine-protein kinase ABL1 (Homo sapiens, UniProt P00519)
Chain of Tyrosine-protein kinase ABL1 (P00519 whole entry): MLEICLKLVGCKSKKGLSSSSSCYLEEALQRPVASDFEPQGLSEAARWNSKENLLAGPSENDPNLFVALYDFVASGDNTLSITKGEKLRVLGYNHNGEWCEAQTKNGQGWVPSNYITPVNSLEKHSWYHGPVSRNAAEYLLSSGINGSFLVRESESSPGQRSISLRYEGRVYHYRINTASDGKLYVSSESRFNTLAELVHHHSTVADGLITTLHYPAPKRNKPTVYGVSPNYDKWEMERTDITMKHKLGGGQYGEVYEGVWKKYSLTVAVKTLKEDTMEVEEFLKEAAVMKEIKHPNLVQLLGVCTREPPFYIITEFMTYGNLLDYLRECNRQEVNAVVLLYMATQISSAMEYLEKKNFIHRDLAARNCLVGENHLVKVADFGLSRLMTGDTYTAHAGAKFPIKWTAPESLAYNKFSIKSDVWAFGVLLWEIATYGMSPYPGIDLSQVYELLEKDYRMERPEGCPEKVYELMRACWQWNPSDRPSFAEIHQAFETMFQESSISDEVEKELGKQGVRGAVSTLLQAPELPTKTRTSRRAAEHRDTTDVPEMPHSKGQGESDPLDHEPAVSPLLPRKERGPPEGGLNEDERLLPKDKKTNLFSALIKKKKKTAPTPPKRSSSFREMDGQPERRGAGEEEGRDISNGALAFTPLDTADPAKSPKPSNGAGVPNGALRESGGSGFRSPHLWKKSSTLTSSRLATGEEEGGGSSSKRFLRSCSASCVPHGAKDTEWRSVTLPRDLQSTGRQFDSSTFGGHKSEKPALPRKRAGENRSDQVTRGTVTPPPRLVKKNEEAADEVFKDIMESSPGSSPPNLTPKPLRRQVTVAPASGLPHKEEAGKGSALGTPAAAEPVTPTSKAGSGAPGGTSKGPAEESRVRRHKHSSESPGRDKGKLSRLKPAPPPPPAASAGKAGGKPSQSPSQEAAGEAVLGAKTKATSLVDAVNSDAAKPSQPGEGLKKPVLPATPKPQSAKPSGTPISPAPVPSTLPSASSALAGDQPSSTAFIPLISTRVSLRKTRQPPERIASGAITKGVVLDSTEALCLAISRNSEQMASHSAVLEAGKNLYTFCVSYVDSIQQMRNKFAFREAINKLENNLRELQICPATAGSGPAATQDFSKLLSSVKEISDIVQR

[17] = Terminal half life in iv dosed rat; assay type: ADME, organism-based; conditions: in vivo, read-out: beta t1/2 (converted)
Summary of the method: (§2)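 Conscious rats given an iv bolus, then oral dosing at 3 mg/kg as a suspension in 0.5% carboxymethyl cellulose in bidistilled water. Clearance, volume of distribution, terminal half-life, oral AUC and bioavailability were derived.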

[18] = Volume of distribution in iv dosed rat; assay type: ADME, organism-based; conditions: in vivo; summary of the method: as §2
[19] = test system: Rattus norvegicus; experiment: AUC in rat at 3 mg/kg, po; assay type: ADME, organism-based, Plasma; set-up: dose 3 mg/kg, route oral; conditions: in vivo; summary of the method: as §2
[20] = test system: Rattus norvegicus; experiment: Oral bioavailability in rat at 3 mg/kg; assay type: ADME, organism-based; conditions: in vivo; summary of the method: as §2

Chain of Tyrosine-protein kinase JAK1 (P23458 whole entry): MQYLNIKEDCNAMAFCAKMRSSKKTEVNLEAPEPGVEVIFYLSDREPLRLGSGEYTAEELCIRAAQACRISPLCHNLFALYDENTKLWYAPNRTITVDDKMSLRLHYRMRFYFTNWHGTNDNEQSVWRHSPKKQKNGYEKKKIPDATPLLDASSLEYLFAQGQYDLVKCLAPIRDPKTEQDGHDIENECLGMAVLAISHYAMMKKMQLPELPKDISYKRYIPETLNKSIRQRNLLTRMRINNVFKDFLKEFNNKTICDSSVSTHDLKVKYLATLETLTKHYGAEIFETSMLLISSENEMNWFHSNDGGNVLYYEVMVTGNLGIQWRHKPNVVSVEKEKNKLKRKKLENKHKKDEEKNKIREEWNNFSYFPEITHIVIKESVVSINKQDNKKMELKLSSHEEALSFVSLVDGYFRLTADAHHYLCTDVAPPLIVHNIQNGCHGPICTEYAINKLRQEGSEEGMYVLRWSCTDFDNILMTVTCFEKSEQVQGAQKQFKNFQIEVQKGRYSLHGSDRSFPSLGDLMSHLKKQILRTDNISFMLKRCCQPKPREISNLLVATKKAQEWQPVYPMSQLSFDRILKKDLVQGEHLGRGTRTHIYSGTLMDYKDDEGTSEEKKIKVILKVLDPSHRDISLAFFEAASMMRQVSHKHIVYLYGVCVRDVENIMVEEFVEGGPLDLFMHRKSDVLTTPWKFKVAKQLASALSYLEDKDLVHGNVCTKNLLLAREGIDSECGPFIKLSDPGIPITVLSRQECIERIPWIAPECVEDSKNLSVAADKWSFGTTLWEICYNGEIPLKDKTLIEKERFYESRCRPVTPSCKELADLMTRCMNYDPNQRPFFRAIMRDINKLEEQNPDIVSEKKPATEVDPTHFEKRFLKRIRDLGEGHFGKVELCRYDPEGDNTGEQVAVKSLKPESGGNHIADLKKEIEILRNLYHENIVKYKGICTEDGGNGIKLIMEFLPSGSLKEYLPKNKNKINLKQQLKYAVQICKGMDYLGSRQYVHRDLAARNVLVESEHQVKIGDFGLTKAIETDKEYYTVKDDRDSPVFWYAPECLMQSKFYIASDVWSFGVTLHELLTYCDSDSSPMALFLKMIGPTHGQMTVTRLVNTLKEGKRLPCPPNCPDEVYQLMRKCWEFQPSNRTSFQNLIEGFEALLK

| SMILES | IC50 [1] [nM] | IC50 [2] [nM] | IC50 [5] [nM] | IC50 [14] [nM] | GI50 [4] [nM] | also measured |
| --- | --- | --- | --- | --- | --- | --- |
| CN1CCN(c2ccc(-c3cnc4cccc(-c5cc(F)c(CN6CCS(=O)(=O)CC6)c(F)c5)c4n3)cn2)CC1 | 82 | 86 | 230 | 6.8 | 98 | Tmax [3]: 8 h; logP [6]: 3.8; Cmax [7]: 47 nM; half-life at 48 h [8]: 4.8 h; Vd [9]: 13.2 L/kg; pKa [10]: 3.6; bioavailability [11]: 100%; solubility [12]: 4 µg/mL (≈ 7.08 µM); AUC at 48 h [13]: 0.76 µM·h; clearance at 48 h [15]: 39 mL/min/kg |
| Cc1cc(-c2cnc3cccc(-c4ccc(CN5CCOCC5)c(F)c4)c3n2)ccc1C(=O)N1CCOCC1 | 190 | 520 | 630 | 12.5 | 226 | – |
| Cc1cc(-c2cnc3cccc(-c4ccc(CN5CCS(=O)(=O)CC5)cc4)c3n2)ccc1C(=O)N1CCN(C)CC1 | 89 | – | 232 | 7.1 | 96 | logP [6]: 2.8; pKa [10]: 3.9 |
| CN1CCN(c2ccc(-c3cnc4cccc(-c5cc(F)c(CN6CCOCC6)c(F)c5)c4n3)cc2)CC1 | 28 | 94 | 166 | 4.3 | 152 | Tmax [3]: 5.8 h; logP [6]: 4; Cmax [7]: 74 nM; half-life at 48 h [8]: 13.4 h; Vd [9]: 18.9 L/kg; pKa [10]: 4.5; bioavailability [11]: 100%; solubility [12]: 4 µg/mL (≈ 7.76 µM); AUC at 48 h [13]: 1.65 µM·h; clearance at 48 h [15]: 19 mL/min/kg |
| Fc1cc(-c2cccc3ncc(-c4cnn(C5CCNCC5)c4)nc23)cc(F)c1CN1CCOCC1 | – | – | – | – | 88 | IC50 [16]: 80 nM; Tmax [3]: 7 h; Cmax [7]: 16 nM; Vd [9]: 33 L/kg; pKa [10]: 5.5; bioavailability [11]: 31%; solubility [12]: > 1500 µg/mL; AUC at 48 h [13]: 1.47 µM·h |
| COc1cc(-c2cnc3cc(C)cc(-c4ccc(CC(=O)N5CCS(=O)(=O)CC5)cc4)c3n2)cc(OC)c1OC | > 10000 | > 10000 | > 10000 | 4200 | – | – |
| COc1cc(-c2cnc3cccc(-c4ccc(CC(=O)N5CCS(=O)(=O)CC5)cc4)c3n2)cc(OC)c1OC | 35 | 340 | – | – | 119 | – |
| CNS(=O)(=O)c1ccc(-c2cccc3ncc(-c4cc(OC)c(OC)c(OC)c4)nc23)cc1 | 130 | 640 | 1300 | – | – | half-life [17]: 1.69 h; Vd [18]: 6.75 L/kg; AUC [19]: 4 µg·min/mL; F [20]: 34% |
| Cc1cc(-c2cccc3ncc(-c4ccc(C(=O)N5CCOCC5)c(C)c4)nc23)ccc1CN1CCOCC1 | 362 | 439 | 408 | – | – | – |
| Cc1cc(-c2cnc3cccc(-c4cc(F)c(CN5CCOCC5)c(F)c4)c3n2)ccc1C(=O)N1CCOCC1 | 60 | 120 | 130 | 3.1 | 135 | – |
| COc1cc(-c2cnc3cc(F)cc(-c4ccc(CC(=O)N5CCOCC5)cc4)c3n2)cc(OC)c1OC | 940 | > 10000 | > 10000 | 101 | – | – |

Second part, led by results:

| IC50 [1] [nM] | IC50 [2] [nM] | IC50 [5] [nM] | IC50 [14] [nM] | SMILES | GI50 [4] [nM] | also measured |
| --- | --- | --- | --- | --- | --- | --- |
| 1850 | 7130 | – | – | COc1cc(-c2cnc3cccc(-c4ccc(CN5CCOCC5)c(C)c4)c3n2)cc(OC)c1OC | – | – |
| 460 | 1400 | – | 20 | COc1cc(-c2cnc3cccc(-c4ccc(C(=O)N5CCOCC5)c(C)c4)c3n2)cc(OC)c1OC | – | – |
| 1200 | 4200 | 2700 | 685 | COc1cc(-c2cnc3cccc(-c4ccc(CN5CCOCC5)cc4C)c3n2)cc(OC)c1OC | – | – |
| 390 | 2900 | – | – | COc1cc(-c2cnc3cccc(-c4ccc(C(=O)N5CCOCC5)cc4)c3n2)cc(OC)c1OC | – | – |
| 250 | 2200 | – | 20 | COc1cc(-c2cnc3cccc(-c4ccc(CN5CCOCC5)c(F)c4)c3n2)cc(OC)c1OC | – | – |
| 98 | 520 | – | – | COc1cc(-c2cnc3cccc(-c4ccc(CN5CCS(=O)(=O)CC5)cc4)c3n2)cc(OC)c1OC | – | – |
| 4700 | 9300 | 9900 | – | COc1cc(-c2cnc3cccc(-c4ccc(CN5CCOCC5)cc4F)c3n2)cc(OC)c1OC | – | – |
| 91 | – | – | 13 | COc1cc(-c2cnc3cccc(-c4ccc(CC(=O)N5CCOCC5)cc4)c3n2)cc(OC)c1OC | 228 | – |
| 1500 | > 10000 | > 10000 | – | COc1cc(-c2cnc3cccc(-c4ccc(CN5CCOCC5)cc4)c3n2)cc(OC)c1OC | – | – |
